Test results: ChEMBL document CHEMBL1124534, “Synthesis, mechanism of action, and biological evaluation of mitosenes” (1989)
≈ marks a conversion by molar mass, not a printed value.

What was measured:
A204 = assay: In vitro antitumor activity against A204 rhabdomyosarcoma tumor cell line was determined; format: functional; details: Homo sapiens, read-out: ID50 (the source's name)
Summary of the method: (§1)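 Cell growth inhibition in vitro measured by the PIT method, with mitomycin C as positive reference.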

L1210 = assay: In vitro antitumor activity against L1210 lymphocytic leukemia tumor cell line was determined; format: functional; details: Mus musculus, read-out: ID50 (the source's name)
Summary of the method: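 Inhibition of L1210 leukemia colony formation in vitro, with mitomycin C as positive reference.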

WiDr = assay: In vitro antitumor activity against WiDr colon carcinoma tumor cell line was determined; format: functional; details: Homo sapiens, read-out: ID50 (the source's name); summary of the method: as §1
Mus musculus [1] = assay: Body wieght treated/body weight untreated controls of compound (40 mg/Kg) was evaluated in vivo for antitumor activity against MAC 16 in female NMRI mice on day 12; format: functional
Mus musculus [2] = assay: Body wieght treated/body weight untreated controls of compound (40 mg/Kg) was evaluated in vivo for antitumor activity against MAC 16 in female NMRI mice on day 4; format: functional
Mus musculus [3] = assay: Percentage change in body weight [(day 6 - day 1)/ day 1] for antitumor activity against P388 Leukemia in CD2 mice at fractioned dose treatment of 25 mg/Kg; format: functional
Summary of the method: (§2)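 Mouse P388 leukemia model. Drugs were given intraperitoneally, either as a single injection or once daily for 9 consecutive days (fractioned schedule). Outcomes were median survival time in days, %T/C, and % body weight change.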

Mus musculus [4] = assay: Percentage change in body weight [(day 6 - day 1)/ day 1] for antitumor activity against P388 Leukemia in CD2 mice at fractioned dose treatment of 70 mg/Kg; format: functional; details: in the assay text read “single dose treatment” for “fractioned dose treatment”; summary of the method: as §2
Mus musculus [5] = assay: Mean relative body weight change of treated / mean relative body weight change of control when compound (50 mg/kg/day) administered to inhibit growth of human tumor xenograft GXF 97 was reported at day 21 in mice; format: functional
Summary of the method: (§3)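 GXF 97 xenograft grown subcutaneously in nude mice for 24 days, then randomized; ip dosing began 1 day later, given on days 1-4, with 4-5 mice per group. Read-out is mean relative body weight change of treated divided by mean relative body weight change of controls, in %.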

Mus musculus [6] = assay: Percent change in body weight [(day 6 - day 1)/ day 1] when P388 Leukemic CD2 mice were treated with a compound (50 mg/Kg); format: functional
Mus musculus [7] = assay: Percentage change in body weight [(day 6 - day 1)/ day 1] for antitumor activity against P388 Leukemia in CD2 mice at fractioned dose treatment of 18 mg/Kg; format: functional; summary of the method: as §2
Mus musculus [8] = assay: Mean relative body weight change of treated / mean relative body weight change of control when compound (50 mg/kg/day) administered to inhibit growth of human tumor xenograft GXF 97 was reported at day 14 in mice; format: functional; summary of the method: as §3
Mus musculus [9] = assay: Mean relative body weight change of treated / mean relative body weight change of control when compound (50 mg/kg/day) administered to inhibit growth of human tumor xenograft GXF 97 was reported at day 28 in mice; format: functional; summary of the method: as §3
Mus musculus [10] = assay: Median survival time in days for antitumor activity against P388 Leukemia in CD2 mice at a single dose treatment of 50 mg/Kg; format: functional
Summary of the method: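 P388 leukemia-bearing mice were given one intraperitoneal injection. The read-out was median survival time in days, reported alongside %T/C and % body weight change.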

Mus musculus [11] = assay: Median survival time in days for antitumor activity against P388 Leukemia in CD2 mice at fractioned dose treatment of 18 mg/Kg; format: functional
Summary of the method: (§4)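 P388 leukemia-bearing mice were dosed intraperitoneally once daily for 9 consecutive days (fractioned schedule). The read-out was median survival time in days, reported alongside %T/C and % body weight change.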

Mus musculus [12] = assay: Median survival time in days for antitumor activity against P388 Leukemia in CD2 mice at fractioned dose treatment of 25 mg/Kg; format: functional; summary of the method: as §4
Mus musculus [13] = assay: Percent inhibition of compound (50 mg/Kg) was evaluated in vivo for antitumor activity against MAC 13 in female NMRI mice on day 2; format: functional
Summary of the method: (§5)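 MAC 13 in female NMRI mice. Drugs were given in arachis oil BP by ip route on day 2 or day 29. % inhibition was derived from treated/untreated control tumor weight (volume); a negative value indicates stimulation.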

Mus musculus [14] = assay: Percent inhibition of compound (50 mg/Kg) was evaluated in vivo for antitumor activity against MAC 13 in female NMRI mice on day 29; format: functional; summary of the method: as §5
Mus musculus [15] = assay: Ability of intraperitoneally administered compound (50 mg/kg/day) to inhibit growth of human tumor xenograft GXF 97 was assessed on day 14 tested in five mice; format: functional
Summary of the method: (§6)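 GXF 97 human gastric xenograft grown subcutaneously in nude mice for 24 days, then randomized; dosing began 1 day later as ip injections on days 1-4. Groups had 4-5 mice. Tumor length and width were measured. %T/C = median relative tumor size of treated / median relative tumor size of controls.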

Mus musculus [16] = assay: Ability of intraperitoneally administered compound (50 mg/kg/day) to inhibit growth of human tumor xenograft GXF 97 was assessed on day 21 tested in five mice; format: functional; summary of the method: as §6
Mus musculus [17] = assay: Percent T/C ([…]) for antitumor activity against P388 Leukemia in CD2 mice at a single dose treatment of 50 mg/Kg; format: functional
Summary of the method: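 P388 leukemia mice given a single intraperitoneal injection. Median survival time (days) and body weight change were recorded. %T/C was derived from the survival of treated versus control mice.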

Mus musculus [18] = assay: Percent T/C ([…]) for antitumor activity against P388 Leukemia in CD2 mice at fractioned dose treatment of 18 mg/Kg; format: functional; summary of the method: as §2
Mus musculus [19] = assay: Percent T/C ([…]) for antitumor activity against P388 Leukemia in CD2 mice at fractioned dose treatment of 25 mg/Kg; format: functional; summary of the method: as §2
Mus musculus [20] = assay: Percent T/C ([…]) for antitumor activity against P388 Leukemia in CD2 mice at fractioned dose treatment of 70 mg/kg; format: functional; details: in the assay text read “single dose” for “fractioned dose”; summary of the method: as §2
Mus musculus [21] = assay: Ability of intraperitoneally administered compound (50 mg/kg/day) to inhibit growth of human tumor xenograft GXF 97 was assessed on day 28 tested in five mice; format: functional; summary of the method: as §6
Mus musculus [22] = assay: Relative tumor size on day 28 was reported when compound (50 mg/kg/day) administered to inhibit growth of human tumor xenograft GXF 97 in mice tested after 28 days; format: functional
Summary of the method: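 GXF 97 human gastric xenograft grown subcutaneously in nude mice for 24 days, then mice randomized; treatment began 1 day later. Fractioned ip injections on days 1-4, or single iv injection on day 1; 4-5 mice per group. Tumor size from length and width; relative tumor size (% of controls) read at day 28.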

Mus musculus [23] = assay: Compound (40 mg/Kg) was evaluated in vivo for antitumor activity against MAC 16 in female NMRI mice on day 12 and ratio of tumor weight of treated to that of control was determined; format: functional
Mus musculus [24] = assay: Compound (40 mg/Kg) was evaluated in vivo for antitumor activity against MAC 16 in female NMRI mice on day 4 and ratio of tumor weight of treated to that of control was determined; format: functional
Mus musculus [25] = assay: Median survival time in days for antitumor activity against P388 Leukemia in CD2 mice at single dose treatment of 70 mg/kg
Mus musculus [26] = assay: Compound (50 mg/Kg) was evaluated in vivo for antitumor activity against MAC 13 in female NMRI mice on day 2 and ratio of tumor weight of treated to that of control was determined
Mus musculus [27] = assay: Compound (50 mg/Kg) was evaluated in vivo for antitumor activity against MAC 13 in female NMRI mice on day 29 and ratio of tumor weight of treated to that of control was determined

CCNC(=O)OCc1c2c(n3c1C(O)CCC3)C(=O)C=C(OC)C2=O (stereo not given)
IC50 (A204): < 0.1 µg/mL | IC50 (L1210): 0.942 µg/mL (≈ 2.7 µM) | IC50 (WiDr): 0.18 µg/mL (≈ 0.517 µM)

COC1=C(C)C(=O)c2c(c(CO)c3n2CCCC3O)C1=O (stereo not given)
IC50 (A204): 2.69 µg/mL (≈ 9.23 µM) | IC50 (L1210): 3.72 µg/mL (≈ 12.8 µM) | IC50 (WiDr): 5.89 µg/mL (≈ 20.2 µM)

CCNC(=O)OCc1c2c(n3c1C(O)CCC3)C(=O)C(C)=C(OC)C2=O (stereo not given)
IC50 (A204): 0.05 µg/mL (≈ 0.138 µM) | IC50 (L1210): 1.17 µg/mL (≈ 3.22 µM) | IC50 (WiDr): 0.251 µg/mL (≈ 0.693 µM)

CCCC(=O)OCc1c2c(n3c1C(OC(=O)CCC)CC3)C(=O)C(C)=C(OC)C2=O (stereo not given)
IC50 (A204): 0.021 µg/mL (≈ 0.0503 µM) | IC50 (L1210): > 0.64 µg/mL | IC50 (WiDr): 0.069 µg/mL (≈ 0.165 µM)

COC1=CC(=O)c2c(c(COC(C)=O)c3n2CCCC3O)C1=O (stereo not given)
IC50 (A204): 0.115 µg/mL (≈ 0.36 µM) | IC50 (L1210): 1.75 µg/mL (≈ 5.49 µM) | IC50 (WiDr): 0.287 µg/mL (≈ 0.899 µM)

COC1=CC(=O)c2c(c(CO)c3n2CCC3O)C1=O (stereo not given)
IC50 (A204): 2.6 µg/mL (≈ 9.87 µM) | IC50 (L1210): 1.15 µg/mL (≈ 4.35 µM) | IC50 (WiDr): 2.6 µg/mL (≈ 9.87 µM)

CC(=O)OCc1c2c(n3c1C(OC(C)=O)CC3)C(=O)C(C)=C(N1CC1)C2=O (stereo not given)
IC50 (A204): 0.001 µg/mL (≈ 0.00269 µM) | IC50 (L1210): 0.166 µg/mL (≈ 0.446 µM) | IC50 (WiDr): 0.02 µg/mL (≈ 0.0537 µM)

COC1=C(Br)C(=O)c2c(c(COC(C)=O)c3n2CCCC3OC(C)=O)C1=O (stereo not given)
IC50 (A204): 4.14 µg/mL (≈ 9.39 µM) | IC50 (L1210): 1.12 µg/mL (≈ 2.54 µM) | IC50 (WiDr): 6.49 µg/mL (≈ 14.7 µM)

COC1=C(Br)C(=O)c2c(c(COC(C)=O)c3n2CCC3OC(C)=O)C1=O (stereo not given)
IC50 (A204): 0.479 µg/mL (≈ 1.12 µM) | IC50 (L1210): 0.217 µg/mL (≈ 0.509 µM) | IC50 (WiDr): 0.492 µg/mL (≈ 1.15 µM)

COC1=CC(=O)c2c(c(COC(C)=O)c3n2CCCC3OC(C)=O)C1=O (stereo not given)
IC50 (A204): 0.133 µg/mL (≈ 0.368 µM) | IC50 (L1210): 0.582 µg/mL (≈ 1.61 µM) | IC50 (WiDr): 0.115 µg/mL (≈ 0.318 µM)

COC1=C(C)C(=O)c2c(c(COC(C)=O)c3n2CCCC3OC(C)=O)C1=O (stereo not given)
IC50 (A204): < 0.1 µg/mL | IC50 (L1210): 1.54 µg/mL (≈ 4.1 µM) | IC50 (WiDr): 0.171 µg/mL (≈ 0.456 µM)

CCNC(=O)OCc1c2c(n3c1C(O)CC3)C(=O)C(C)=C(OC)C2=O (stereo not given)
IC50 (A204): 0.001 µg/mL (≈ 0.00287 µM) | IC50 (L1210): 0.206 µg/mL (≈ 0.591 µM) | IC50 (WiDr): 0.051 µg/mL (≈ 0.146 µM)

CCOC(=S)SCc1c2c(n3c1CCC3)C(=O)C(C)=C(OC)C2=O
IC50 (A204): 0.585 µg/mL (≈ 1.6 µM) | IC50 (L1210): > 6.4 µg/mL | IC50 (WiDr): 3.71 µg/mL (≈ 10.1 µM)

COC1=CC(=O)c2c(c(CO)c3n2CCCC3O)C1=O (stereo not given)
IC50 (A204): 1.2 µg/mL (≈ 4.31 µM) | IC50 (L1210): 1.33 µg/mL (≈ 4.78 µM) | IC50 (WiDr): 2.17 µg/mL (≈ 7.83 µM)

COC1=C(C)C(=O)c2c(c(CO)c3n2CCC3O)C1=O (stereo not given)
IC50 (A204): 0.641 µg/mL (≈ 2.31 µM) | IC50 (L1210): 2.6 µg/mL (≈ 9.39 µM) | BW (Mus musculus [1]): 93% | BW (Mus musculus [2]): 118% | BWC (Mus musculus [3]): 17.1% | BWC (Mus musculus [4]): -0.9% | BWC (Mus musculus [5]): 107.2% | BWC (Mus musculus [6]): 2.5% | BWC (Mus musculus [7]): 17.3% | BWC (Mus musculus [8]): 103.8% | BWC (Mus musculus [9]): 103.4% | MST (Mus musculus [10]): 11 days | MST (Mus musculus [11]): 11 days | MST (Mus musculus [12]): 11 days | I (Mus musculus [13]): 3% | I (Mus musculus [14]): -21% | T/C (Mus musculus [15]): 12.6% | T/C (Mus musculus [16]): 4.8% | T/C (Mus musculus [17]): 100% | T/C (Mus musculus [18]): 100% | T/C (Mus musculus [19]): 100% | T/C (Mus musculus [20]): 91% | T/C (Mus musculus [21]): 3.1% | Relative TS (Mus musculus [22]): 20.6% | T/C (Mus musculus [23]): 89% | T/C (Mus musculus [24]): 102% | IC50 (WiDr): 1.33 µg/mL (≈ 4.81 µM) | MST (Mus musculus [25]): 10 days | T/C (Mus musculus [26]): 97% | T/C (Mus musculus [27]): 121%

CCNC(=O)OCc1c2c(n3c1C(O)CC3)C(=O)C=C(OC)C2=O (stereo not given)
IC50 (A204): 0.001 µg/mL (≈ 0.00299 µM) | IC50 (L1210): 0.118 µg/mL (≈ 0.353 µM) | IC50 (WiDr): 0.029 µg/mL (≈ 0.0867 µM)
